The values below come from ChEMBL document CHEMBL1143133, “Discovery of a dopamine D4 selective PET ligand candidate taking advantage of a click chemistry based REM linker” (Bioorg Med Chem Lett, 2008).

In series [1] the target is T1, D(4) dopamine receptor (Homo sapiens) (UniProt P21917).
T1 sequence (whole entry): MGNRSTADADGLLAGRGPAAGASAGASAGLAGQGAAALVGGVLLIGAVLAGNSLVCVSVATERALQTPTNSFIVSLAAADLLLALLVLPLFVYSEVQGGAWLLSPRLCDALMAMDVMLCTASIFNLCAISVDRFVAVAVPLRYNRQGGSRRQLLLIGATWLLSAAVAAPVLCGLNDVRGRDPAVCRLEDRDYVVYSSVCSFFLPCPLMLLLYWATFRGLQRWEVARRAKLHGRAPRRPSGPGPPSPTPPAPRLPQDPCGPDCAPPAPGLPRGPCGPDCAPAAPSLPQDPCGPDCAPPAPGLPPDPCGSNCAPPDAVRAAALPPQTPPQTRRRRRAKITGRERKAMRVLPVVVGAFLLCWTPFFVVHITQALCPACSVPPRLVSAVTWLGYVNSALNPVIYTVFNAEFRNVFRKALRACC
The series can be described thus: Displacement of [3H]spiperone from human cloned dopamine D4 receptor at 100 uM. In general terms: Loss of bound radioactivity is the signal in a displacement assay; it reports binding, not function.

The target of series [2] is T2, D(3) dopamine receptor (Homo sapiens, UniProt P35462). The series can be described thus: Displacement of [3H]spiperone from human cloned dopamine D3 receptor at 100 uM.
In series [3] the target is T3, D(2) dopamine receptor (Homo sapiens, UniProt P14416). The series can be described thus: Displacement of [3H][…] from human cloned dopamine D2 long receptor at 100 uM.
Series [4] addresses T3, D(2) dopamine receptor. The series can be described thus: Binding affinity to human dopamine D2 long receptor. An outline of the steps: (§1)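 Competition radioligand binding at human dopamine receptors: displacement of [³H]spiperone from D2long, D3 and D4.4, screened with test compound at 10 μM, 100 nM and 1 nM. Ki values in nM are means of 2–4 experiments, each run in triplicate.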

The nature of series [5]: Binding affinity to pig cortical membrane 5HT1A receptor. Details: species or system Sus scrofa. An outline of the steps: (§2)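 Porcine cortical membranes with selective radioligands: [³H]8-OH-DPAT or [³H][…] for 5-HT1A, [³H]ketanserin for 5-HT2, and [³H]prazosin for α1. Ki (nM) is the mean of 2–4 experiments, each in triplicate.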
Series [6] is described as follows: Displacement of [3H]prazosin from pig cortical membrane adrenergic alpha-1 receptor. More on the design: species or system Sus scrofa. The method, boiled down:
as §2

Series [7] has as its target 5-hydroxytryptamine receptor 2A (Sus scrofa, UniProt P50129). As to the kind of experiment: Displacement of [3H]ketanserin from pig cortical membrane 5HT2 receptor. The method, boiled down:
as §2

Series [8] addresses T2, D(3) dopamine receptor. As to the kind of experiment: Binding affinity to human D3 receptor. An outline of the steps: as §1
Another series addresses D(1A) dopamine receptor (Sus scrofa, UniProt P50130). The series can be described thus: Binding affinity to pig cortical membrane dopamine D1 receptor. An outline of the steps:
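Porcine D1 receptor binding: displacement of [³H]SCH23390, screened with test compound at 10 μM, 100 nM and 1 nM. Ki (nM) is the mean of 2–4 experiments, each in triplicate.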

Another series concerns the target T4, D(4) dopamine receptor (Homo sapiens, UniProt P21917).
T4 sequence (P21917 whole entry): T1 sequence (whole entry)
The series can be described thus: Binding affinity to human dopamine D4.4 receptor. An outline of the steps:
as §1

A short description of series [9]: Stability in human serum at 90 mins. To be noted: read-out: Stability. Type of series: ADME, cell-free. An outline of the steps:
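The ¹⁸F-labelled radioligand was incubated in human serum for 90 min, and intact tracer was quantified by radio-HPLC.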

Series [10] can be described thus: Distribution coefficient, log D at pH 7.4. Conditions: octanol/water. Type of series: physicochemical. The method, boiled down:
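Lipophilicity determined on the ¹⁸F-labelled radioligand as logD at pH 7.4, n = 6.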

In series [11] the target is Dopamine receptors; D3 & D4 (Homo sapiens) (UniProt P35462+P21917). As to the kind of experiment: Selectivity for human dopamine D4 receptor over human dopamine D3 receptor.
A further series is filed under the species Homo sapiens. As to the kind of experiment: Selectivity for human dopamine D4 receptor over human dopamine D2 receptor.

T2 sequence (P35462 whole entry): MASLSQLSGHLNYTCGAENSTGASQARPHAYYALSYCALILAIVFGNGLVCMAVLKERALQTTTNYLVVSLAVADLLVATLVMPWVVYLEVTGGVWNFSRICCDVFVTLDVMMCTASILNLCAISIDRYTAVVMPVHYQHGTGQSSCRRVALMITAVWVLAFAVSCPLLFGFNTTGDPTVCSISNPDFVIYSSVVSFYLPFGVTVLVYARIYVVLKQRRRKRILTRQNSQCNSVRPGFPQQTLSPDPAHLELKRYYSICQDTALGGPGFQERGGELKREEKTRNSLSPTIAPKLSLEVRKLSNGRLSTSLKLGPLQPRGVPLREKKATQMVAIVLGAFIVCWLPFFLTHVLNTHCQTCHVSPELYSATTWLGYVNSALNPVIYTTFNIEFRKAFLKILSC
Sequence of D(1A) dopamine receptor (P50130 whole entry): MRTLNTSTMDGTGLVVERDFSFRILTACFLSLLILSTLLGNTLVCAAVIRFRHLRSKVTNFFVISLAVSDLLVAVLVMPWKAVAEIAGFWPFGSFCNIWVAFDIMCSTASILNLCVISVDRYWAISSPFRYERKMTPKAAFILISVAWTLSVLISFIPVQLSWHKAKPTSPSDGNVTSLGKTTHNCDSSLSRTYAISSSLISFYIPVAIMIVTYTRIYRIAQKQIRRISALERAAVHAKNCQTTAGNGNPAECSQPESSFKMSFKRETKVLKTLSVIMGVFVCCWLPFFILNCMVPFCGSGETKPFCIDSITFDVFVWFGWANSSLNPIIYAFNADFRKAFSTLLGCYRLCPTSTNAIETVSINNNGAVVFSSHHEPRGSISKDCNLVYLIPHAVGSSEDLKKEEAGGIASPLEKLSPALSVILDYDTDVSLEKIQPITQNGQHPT
Sequence of 5-hydroxytryptamine receptor 2A (P50129 whole entry): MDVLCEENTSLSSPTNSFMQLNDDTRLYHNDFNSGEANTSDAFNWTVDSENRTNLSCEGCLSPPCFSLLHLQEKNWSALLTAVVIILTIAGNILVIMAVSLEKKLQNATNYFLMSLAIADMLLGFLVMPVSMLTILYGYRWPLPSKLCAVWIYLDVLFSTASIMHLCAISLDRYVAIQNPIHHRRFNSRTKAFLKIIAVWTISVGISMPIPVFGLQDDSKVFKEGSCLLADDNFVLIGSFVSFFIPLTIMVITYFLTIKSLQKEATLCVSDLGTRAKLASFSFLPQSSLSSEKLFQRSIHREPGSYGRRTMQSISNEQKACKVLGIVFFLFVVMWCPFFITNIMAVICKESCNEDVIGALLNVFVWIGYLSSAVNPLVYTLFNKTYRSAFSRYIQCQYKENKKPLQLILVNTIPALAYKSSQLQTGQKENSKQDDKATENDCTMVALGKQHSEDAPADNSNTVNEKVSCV
T3 sequence (P14416 whole entry): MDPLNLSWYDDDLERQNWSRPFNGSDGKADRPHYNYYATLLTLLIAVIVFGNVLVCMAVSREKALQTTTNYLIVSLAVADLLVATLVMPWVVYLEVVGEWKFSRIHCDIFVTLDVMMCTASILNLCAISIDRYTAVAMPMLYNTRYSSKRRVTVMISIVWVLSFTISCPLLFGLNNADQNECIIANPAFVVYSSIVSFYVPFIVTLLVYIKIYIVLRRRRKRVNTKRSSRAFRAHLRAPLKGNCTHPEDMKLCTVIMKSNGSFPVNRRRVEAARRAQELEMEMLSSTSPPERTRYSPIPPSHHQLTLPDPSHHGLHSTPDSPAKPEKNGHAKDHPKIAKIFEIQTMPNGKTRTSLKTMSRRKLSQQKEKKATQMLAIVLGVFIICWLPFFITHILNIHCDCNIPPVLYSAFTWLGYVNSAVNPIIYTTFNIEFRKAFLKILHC
Sequence of Dopamine receptors; D3 & D4 (Homo sapiens) (P35462 whole entry, looked up, one chain of several): as the sequence (P35462 whole entry) above

As to `N#Cc1ccc(CN2CCN(c3ccc(Cl)c(Cl)c3)CC2)cc1`, the results for the Activity (in series [1]; at D(3) dopamine receptor [2]; on D(2) dopamine receptor [3]) were 91%, -0% and -0%, respectively.
Usually Ki stands for a measure of affinity in units of concentration, obtained from inhibition or displacement. Lower therefore signals a stronger hold on the target. For the molecule `COc1ccccc1N1CCN(Cc2cccc(OCCF)c2)CC1`, the inhibitory constant (Ki) is 0.057 µM at D(2) dopamine receptor [4]; 0.032 µM in [5]; 0.036 µM in series [6]; 1.9 µM in series [7]; 0.27 µM on D(3) dopamine receptor [8]; 5.2 µM on D(1A) dopamine receptor. On D(4) dopamine receptor, the affinity corresponds to a Ki of 0.0016 µM.
With `N#Cc1ccc(CN2CCN(c3ccc(F)cc3)CC2)cc1`, the results for the Activity (in [1]; on D(3) dopamine receptor [2]; at D(2) dopamine receptor [3]) were 47%, 15% and -0%, respectively.
With `N#Cc1ccc(CN2CCN(c3ccccc3Cl)CC2)cc1`, the Activity in series [1] worked out at 73%; at D(3) dopamine receptor [2] it was 2%; at D(2) dopamine receptor [3], 2%.
Take `COc1ccccc1N1CCN(Cc2ccc(C#N)cc2)CC1`: the Activity amounted to 82% in [1], 5% on D(3) dopamine receptor [2] and 4% on D(2) dopamine receptor [3].
Consider `COc1ccccc1N1CCN(Cc2ccc(OCCF)cc2)CC1`, for which the Ki at D(2) dopamine receptor [4] is 0.12 µM; in [6], 0.047 µM; in series [7], 5.4 µM; at D(3) dopamine receptor [8], 0.077 µM; at D(1A) dopamine receptor it was 3.4 µM; at D(4) dopamine receptor, 0.0037 µM.
Take `Clc1ccc(N2CCN(Cc3ccccc3Br)CC2)cc1Cl`: the figures for the Activity (in [1]; at D(3) dopamine receptor [2]; on D(2) dopamine receptor [3]) were -0%, 14% and 10%, respectively.
Take `FCCOc1ccc(CN2CCN(c3ccc(Cl)cc3)CC2)cc1`: the Ki at D(2) dopamine receptor [4] turned out to be 1.1 µM; in series [5], 5.2 µM; in series [6], 0.16 µM; in [7], 1.8 µM; at D(3) dopamine receptor [8] it was 1.1 µM; on D(1A) dopamine receptor, 1.4 µM. The same molecule returned a Ki on D(4) dopamine receptor of 0.05 µM.
As to `Clc1ccccc1N1CCN(Cc2ccccc2Br)CC1`, the results for the Activity (in [1]; on D(3) dopamine receptor [2]; at D(2) dopamine receptor [3]) were 9%, 4% and -0%, respectively.
For `Cc1ccc(N2CCN(Cc3ccccc3Br)CC2)cc1`, in that order: 7%, 16% and 6%.
A word on the logD: it is lipophilicity at a set pH, counting ionised and neutral species. A low value points to a more hydrophilic compound. In the case of `COc1cc(CN2CCN(c3ccc(Cl)cc3)CC2)c(OCC[18F])cc1OC`, the remaining at 1.5 h in series [9] is more than 95%. For the same molecule, the logD in series [10] stood at 2.8.
Turning to `COc1ccccc1N1CCN(Cc2ccccc2Br)CC1`, the Activity was found to be 44% in series [1], 21% at D(3) dopamine receptor [2] and 9% at D(2) dopamine receptor [3].
For `COc1cccc(CN2CCN(c3ccccc3Cl)CC2)c1`, in that order: 55%, 13% and 4%.
`COc1cccc(CN2CCN(c3ccc(F)cc3)CC2)c1`: the Activity in series [1] is 18%; on D(3) dopamine receptor [2], -0%; at D(2) dopamine receptor [3], 2%.
Consider `COc1cc(CN2CCN(c3ccc(Cl)cc3)CC2)c(OCCF)cc1OC`, for which the Ki on D(2) dopamine receptor [4] turned out to be 0.76 µM; in series [5], 2.8 µM; in series [6], 0.0044 µM; in [7], 0.1 µM; on D(3) dopamine receptor [8] it was 3.9 µM; at D(1A) dopamine receptor, 3.5 µM. Moreover, at D(4) dopamine receptor, the Ki was determined as 0.0017 µM. Besides, the values for the Ratio Ki (in series [11]; in the series listed under Homo sapiens) were 2300 and 450, respectively.
For the molecule `COc1cccc(CN2CCN(c3cccc(OC)c3)CC2)c1`, the Activity in [1] is 46%; on D(3) dopamine receptor [2], 9%; at D(2) dopamine receptor [3], -0%.
The matching figures for `COc1cccc(N2CCN(Cc3ccccc3Br)CC2)c1`: 4%, -0% and 2%.
`COc1cc(CN2CCN(c3ccc(Cl)cc3)CC2)ccc1OCCF`: the Ki came to 21 µM at D(2) dopamine receptor [4]; 18 µM in series [5]; 0.018 µM in series [6]; 0.85 µM in series [7]; 4.9 µM at D(3) dopamine receptor [8]; 5.7 µM at D(1A) dopamine receptor. The molecule also registered an inhibition constant Ki on D(4) dopamine receptor of 0.012 µM. Further, the Ratio Ki in the series listed under Homo sapiens stood at 1750.
On to `COc1cccc(CN2CCN(c3ccc(Cl)c(Cl)c3)CC2)c1`, for which the Activity in series [1] turned out to be 92%; on D(3) dopamine receptor [2], 2%; at D(2) dopamine receptor [3] it was 9%.
As for `FCCOc1cccc(CN2CCN(c3ccc(Cl)cc3)CC2)c1`, the Ki came out at 0.59 µM at D(2) dopamine receptor [4]; 3.3 µM in series [5]; 0.19 µM in [6]; 0.98 µM in [7]; 1.1 µM at D(3) dopamine receptor [8]; 5.1 µM at D(1A) dopamine receptor. For the same molecule, the Ki at D(4) dopamine receptor was determined as 0.082 µM.
As for `Clc1ccc(N2CCN(Cc3cc4ccccn4n3)CC2)cc1`, the Ki was determined as 1.7 µM in series [5], 0.27 µM in series [6], 0.9 µM in [7] and 5.5 µM on D(1A) dopamine receptor.
For the molecule `COc1cccc(N2CCN(Cc3ccc(C#N)cc3)CC2)c1`, the Activity in series [1] came to 69%; on D(3) dopamine receptor [2], 6%; on D(2) dopamine receptor [3], 2%.
Turning to `COc1cc(CN2CCN(c3ccccc3OC)CC2)c(OCCF)cc1OC`, the inhibition constant Ki is 0.094 µM at D(2) dopamine receptor [4]; 0.1 µM in [5]; 0.013 µM in [6]; 0.28 µM in series [7]; 0.33 µM at D(3) dopamine receptor [8]; 6.8 µM on D(1A) dopamine receptor. The molecule further had a Ki at D(4) dopamine receptor of 0.0013 µM.
Take `COc1cc(CN2CCN(c3ccccc3OC)CC2)ccc1OCCF`: the inhibition constant Ki on D(2) dopamine receptor [4] stood at 0.31 µM; in series [5], 0.1 µM; in series [6], 0.021 µM; in [7], 2.1 µM; at D(3) dopamine receptor [8], 1.1 µM; at D(1A) dopamine receptor, 5.4 µM. In addition, the Ki on D(4) dopamine receptor was 0.0018 µM.
Turning to `COc1cccc(CN2CCN(c3ccc(C)cc3)CC2)c1`, the Activity in [1] came to 45%; on D(3) dopamine receptor [2], 39%; at D(2) dopamine receptor [3], 6%.
The matching figures for `Cc1ccc(N2CCN(Cc3ccc(C#N)cc3)CC2)cc1`: 59%, 4% and -0%.
The matching figures for `COc1cccc(CN2CCN(c3ccccc3OC)CC2)c1`: 26%, 39% and 6%.
For the molecule `Fc1ccc(N2CCN(Cc3ccccc3Br)CC2)cc1`, the Activity was 4% in series [1], 1% at D(3) dopamine receptor [2] and 1% on D(2) dopamine receptor [3].
